Experiments:
Plenodomus lingam [1] = assay: Antifungal activity against Leptosphaeria maculans assessed as mycelial radial growth inhibition on potato dextrose agar at 0.10 mM relative to control; assay type: functional
Procedure, shortened: (§1)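 Mycelial radial growth on PDA. L. maculans isolates BJ-125 or UAMH-9410 were grown on V8 agar for 14 days at 23 °C under constant light. Wells with PDA containing test compound (0.50, 0.20 or 0.10 mM) or control, each with 1% CH3CN, were inoculated centrally with inverted 4 mm plugs from 7-day-old V8 plates. Growth after 5 days under constant light gave % inhibition = 100 − (amended/control growth × 100); ± SD.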

Plenodomus lingam [2] = assay: Antifungal activity against Leptosphaeria maculans assessed as mycelial radial growth inhibition on potato dextrose agar at 0.20 mM relative to control; assay type: functional; procedure, shortened: as §1
Plenodomus lingam [3] = assay: Antifungal activity against Leptosphaeria maculans assessed as mycelial radial growth inhibition on potato dextrose agar at 0.50 mM relative to control; assay type: functional; procedure, shortened: as §1
[4] = Half life in water; assay type: physicochemical
[5] = Half life in potato dextrose agar medium; assay type: physicochemical
[6] = Half life in Leptosphaeria maculans; assay type: ADME, organism-based; conditions: plenodomus lingam
Procedure, shortened: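 Minimal medium inoculated with L. maculans BJ-125 spores was shaken at 120 rpm and 23 °C under constant light. After 2 days, compound was added in CH3CN (0.10 mM final); uninoculated medium served as control. Samples were taken immediately and at intervals up to 72–96 h, then frozen or extracted with EtOAc. Extracts were concentrated, taken up in CH3CN and analysed by HPLC.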

Row | half-life [4] [h] | half-life [5] [h] | half-life [6] [h] | SMILES | inhibition at 100 µM (Plenodomus lingam [1]) [%] | inhibition at 200 µM (Plenodomus lingam [2]) [%] | inhibition at 500 µM (Plenodomus lingam [3]) [%]
1 |  |  |  | COc1cccc2[nH]cc(N=C=S)c12 [RAPALEXIN A] | 21 | 53 | 100
2 |  |  |  | CON1c2ccccc2C(O)C12CN=C(SC)S2 (mixture of isomers) [DIHYDROERUCALEXIN] | 7 | 13 | 23
3 | 20 | 24 |  | CNC(=S)SCc1c[nH]c2ccccc12 | 17 | 35 | 61
4 | > 72 |  |  | OCc1c[nH]c2ccccc12 [INDOLE-3-CARBINOL] | 19 | 27 | 52
5 |  |  | < 6 | CON1c2ccccc2C(=O)C12CN=C(SC)S2 (racemic) [RAC-ERUCALEXIN] | 6 | 17 | 40
6 | 48 | 15 |  | C=CCNC(=O)SCc1c[nH]c2ccccc12 [BRUSSALEXIN A] | 7 | 25 | 43
